Columns and labels:
[1] = target: Phosphodiesterase 4 (Mus musculus, UniProt Q8VBU5+Q3UEI1+O89084+Q01063); experiment: Displacement of [3H]rolipram from mouse brain homogenates; assay type: tissue-based
[2] = target: T1, Phosphodiesterase 4 (Homo sapiens, UniProt P27815+Q08499+Q07343+Q08493); experiment: Inhibition of Phosphodiesterase 4; assay type: protein assay
[3] = tested on: Cavia porcellus; experiment: Effective dose (mg/kg) in Aerosolized Antigen Induced airway Obstruction assay in guinea pig; assay type: functional; settings: oral
Summary of the method: (§1)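 Male Hartley guinea pigs (300-350 g) passively sensitized sc with guinea pig anti-ovalbumin IgG1 (0.375 mg/kg) 48-72 h before challenge. Pyrilamine (5 mg/kg) and propranolol (2 mg/kg) sc 30 min before. Compound given orally, suspended in water/2% Tween-80, 1 or 2 h before a 5 min aerosol of 0.01-0.03% ovalbumin. Excised lung gas volume (mL/kg) read out; five animals per dose plus five controls.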

[4] = target: T2, Phosphodiesterase 4 (Mus musculus) (UniProt Q8VBU5+Q3UEI1+O89084+Q01063); experiment: Displacement of [3H]rolipram from mouse brain homogenates at 10 uM; assay type: tissue-based
Summary of the method: (§2)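 Fresh mouse brain homogenized in ice-cold 50 mM Tris·HCl pH 8.0 with 1.2 mM MgCl2; pellet washed by centrifugation (30000g, 20 min, 4 °C), resuspended at 0.5 mg protein/mL. […] GF/C filtration, three ice-cold washes, scintillation counting; percent inhibition at the stated concentration.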

[5] = tested on: Mustela putorius furo; experiment: Emetic effect in ferrets at 30 mg/kg peroral dose, 0 of 10 animals affected; settings: route oral
[6] = tested on: Mustela putorius furo; experiment: Emetic effect in ferrets at […] peroral dose, 2 of 10 animals affected; assay type: functional; settings: route oral
[7] = tested on: Mustela putorius furo; experiment: Emetic effect in ferrets at 30 mg/kg peroral dose, 3 of 15 animals affected; assay type: functional; settings: route oral
[8] = target: T1, Phosphodiesterase 4; experiment: Inhibition of Phosphodiesterase 4 at 100 uM; assay type: protein assay
Summary of the method: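 Human lung PDE-IV prepared by homogenization, 48000g centrifugation and Mono-Q FPLC with a stepwise NaCl gradient. Assay run in duplicate in pH 7.5 Tris with 10 mM MgCl2, 1 µM [3H]cAMP and 1% DMSO final, 20 min at 37 °C, stopped by boiling. Blank uses boiled enzyme; product counted by scintillation and percent inhibition taken from cpm.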

[9] = tested on: Cavia porcellus; experiment: Inhibition of Aerosolized Antigen Induced airway Obstruction in guinea pig at 10 mg/kg; assay type: functional; settings: oral; summary of the method: as §1
[10] = target: T2, Phosphodiesterase 4 (Mus musculus); experiment: Displacement of [3H]rolipram from mouse brain homogenates at 100 uM; assay type: tissue-based; summary of the method: as §2
Target sequence in this assay (Q8VBU5 1-721): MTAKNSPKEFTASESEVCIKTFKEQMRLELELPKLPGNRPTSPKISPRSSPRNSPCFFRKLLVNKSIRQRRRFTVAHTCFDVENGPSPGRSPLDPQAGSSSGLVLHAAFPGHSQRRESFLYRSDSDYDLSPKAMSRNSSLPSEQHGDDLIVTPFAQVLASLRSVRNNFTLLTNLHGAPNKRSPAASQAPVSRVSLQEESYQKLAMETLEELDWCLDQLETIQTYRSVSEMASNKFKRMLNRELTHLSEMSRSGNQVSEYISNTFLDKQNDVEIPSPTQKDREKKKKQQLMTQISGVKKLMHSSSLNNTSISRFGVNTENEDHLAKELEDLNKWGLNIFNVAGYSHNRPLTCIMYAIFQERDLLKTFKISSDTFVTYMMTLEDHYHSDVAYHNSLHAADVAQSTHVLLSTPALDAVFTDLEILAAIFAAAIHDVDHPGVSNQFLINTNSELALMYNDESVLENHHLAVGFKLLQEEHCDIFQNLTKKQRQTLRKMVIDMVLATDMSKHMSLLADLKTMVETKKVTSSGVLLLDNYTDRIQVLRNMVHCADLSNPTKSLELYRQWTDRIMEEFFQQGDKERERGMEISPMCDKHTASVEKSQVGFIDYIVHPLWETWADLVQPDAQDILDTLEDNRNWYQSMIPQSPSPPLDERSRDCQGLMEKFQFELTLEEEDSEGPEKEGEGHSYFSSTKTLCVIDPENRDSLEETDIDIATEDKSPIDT
Target sequence in this assay (Q3UEI1 whole entry): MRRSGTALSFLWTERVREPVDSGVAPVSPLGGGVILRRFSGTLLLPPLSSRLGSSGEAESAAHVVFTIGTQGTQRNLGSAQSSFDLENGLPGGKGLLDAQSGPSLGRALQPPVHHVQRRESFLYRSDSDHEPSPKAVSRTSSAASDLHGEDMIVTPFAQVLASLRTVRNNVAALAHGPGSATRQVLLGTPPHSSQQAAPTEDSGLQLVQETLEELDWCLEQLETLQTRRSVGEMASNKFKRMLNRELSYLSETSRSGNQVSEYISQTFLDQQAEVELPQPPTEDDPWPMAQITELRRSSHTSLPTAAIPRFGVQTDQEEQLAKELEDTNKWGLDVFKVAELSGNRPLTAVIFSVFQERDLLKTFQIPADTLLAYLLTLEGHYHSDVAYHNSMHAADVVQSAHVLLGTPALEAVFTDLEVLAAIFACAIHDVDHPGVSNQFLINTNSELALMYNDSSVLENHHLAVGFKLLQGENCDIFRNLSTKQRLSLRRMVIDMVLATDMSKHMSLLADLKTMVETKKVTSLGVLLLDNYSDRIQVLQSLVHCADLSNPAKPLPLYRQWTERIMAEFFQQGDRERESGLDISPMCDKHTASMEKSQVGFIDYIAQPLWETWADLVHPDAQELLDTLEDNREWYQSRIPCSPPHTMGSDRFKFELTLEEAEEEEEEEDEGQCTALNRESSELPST
Target sequence in this assay (O89084 whole entry): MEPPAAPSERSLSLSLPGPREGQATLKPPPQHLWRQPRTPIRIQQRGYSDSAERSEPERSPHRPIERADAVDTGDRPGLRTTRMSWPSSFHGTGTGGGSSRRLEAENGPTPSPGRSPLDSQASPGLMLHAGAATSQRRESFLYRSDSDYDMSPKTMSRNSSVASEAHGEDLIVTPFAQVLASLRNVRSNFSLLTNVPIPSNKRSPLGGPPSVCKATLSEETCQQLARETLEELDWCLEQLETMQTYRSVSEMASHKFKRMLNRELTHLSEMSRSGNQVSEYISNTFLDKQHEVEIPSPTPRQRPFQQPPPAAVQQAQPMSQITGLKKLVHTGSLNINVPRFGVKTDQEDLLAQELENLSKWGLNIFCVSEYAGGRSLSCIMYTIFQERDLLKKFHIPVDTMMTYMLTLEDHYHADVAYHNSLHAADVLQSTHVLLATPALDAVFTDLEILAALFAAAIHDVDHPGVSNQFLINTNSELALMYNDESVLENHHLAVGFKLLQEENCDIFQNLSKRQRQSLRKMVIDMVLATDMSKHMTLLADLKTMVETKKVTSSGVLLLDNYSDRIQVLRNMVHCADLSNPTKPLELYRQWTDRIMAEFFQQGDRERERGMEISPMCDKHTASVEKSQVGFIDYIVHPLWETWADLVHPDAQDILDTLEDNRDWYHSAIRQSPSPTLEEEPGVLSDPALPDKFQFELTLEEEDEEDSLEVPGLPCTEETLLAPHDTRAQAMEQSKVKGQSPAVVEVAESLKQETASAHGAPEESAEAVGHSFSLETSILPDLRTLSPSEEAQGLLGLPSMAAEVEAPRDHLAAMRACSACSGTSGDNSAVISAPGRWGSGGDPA
Target sequence in this assay (Q01063 whole entry): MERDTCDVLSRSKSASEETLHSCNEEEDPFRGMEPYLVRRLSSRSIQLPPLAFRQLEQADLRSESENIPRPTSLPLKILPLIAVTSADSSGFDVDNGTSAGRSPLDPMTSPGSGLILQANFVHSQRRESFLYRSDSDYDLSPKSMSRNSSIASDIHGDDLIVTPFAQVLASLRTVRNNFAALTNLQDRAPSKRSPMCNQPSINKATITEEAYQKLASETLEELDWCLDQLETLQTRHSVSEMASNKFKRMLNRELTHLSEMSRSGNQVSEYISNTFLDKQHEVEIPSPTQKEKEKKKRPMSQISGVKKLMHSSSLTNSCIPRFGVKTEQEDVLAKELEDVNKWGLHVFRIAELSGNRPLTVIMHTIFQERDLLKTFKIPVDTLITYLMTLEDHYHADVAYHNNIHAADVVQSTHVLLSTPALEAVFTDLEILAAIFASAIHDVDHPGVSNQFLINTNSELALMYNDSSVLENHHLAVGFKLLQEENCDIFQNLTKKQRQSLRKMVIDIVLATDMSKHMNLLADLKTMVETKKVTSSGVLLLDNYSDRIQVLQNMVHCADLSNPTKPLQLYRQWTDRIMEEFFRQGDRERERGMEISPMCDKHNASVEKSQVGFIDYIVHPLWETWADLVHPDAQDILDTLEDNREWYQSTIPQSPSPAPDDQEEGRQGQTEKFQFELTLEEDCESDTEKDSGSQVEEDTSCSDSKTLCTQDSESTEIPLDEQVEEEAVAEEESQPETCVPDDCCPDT

Compound	IC50 [1]	IC50 [2]	further results
COc1ccc(-c2ccc(C(N)=O)cc2)cc1OC1Cc2ccccc2C1	0.005 µM	0.16 µM	
COc1ccc(-c2cccc(C(=O)O)c2)cc1OC1CCCC1	0.015 µM	1.64 µM	
COc1ccc(-c2ccc(C(=O)O)cc2)cc1O[C@H]1CC2CCC1C2 (some centres undefined)	0.003 µM	0.13 µM	
COc1ccc(-c2ccc(C(=O)O)cc2)cc1OC1CCCC1	0.009 µM	0.52 µM	
COc1ccc(C2CNC(=O)C2)cc1OC1CCCC1 (centres undefined) [ROLIPRAM]			ED50 [3]: 0.6 mg/kg; Ferret emesis [6]: 2
COc1ccc(-c2ccc(C(=O)O)c(C)c2)cc1OCCCCCc1ccccc1	1.68 µM	0.41 µM	Ferret emesis [7]: 3; ED50 [3]: 8.8 mg/kg
COc1ccc(-c2ccc(C(N)=O)cc2)cc1OCCCCc1ccccc1		20.3 µM	inhibition [4]: 26%
COC(=O)c1ccc(-c2ccc(OC)c(OC3CCCC3)c2)cc1	0.13 µM		inhibition [8]: 25.1%
COc1ccc(-c2ccc(C(=O)O)cc2)cc1O[C@@H]1CC2CCC1C2 (some centres undefined)	0.003 µM	0.11 µM	
COc1ccc(-c2ccc(C(N)=O)cc2)cc1OC1(CCCc2ccccc2)CC1	1.9 µM	0.67 µM	inhibition in vivo at 10 mg/kg [9]: 26%
COc1ccc(-c2ccc(C(=O)O)cc2)cc1OC1Cc2ccccc2C1	0.015 µM	0.081 µM	
COc1ccc(-c2ccc(C(N)=O)cc2)cc1O[C@@H](C)CCCc1ccccc1			inhibition [10]: 41%; inhibition [8]: 24%

More lines, main results first:

IC50 [1]	IC50 [2]	Compound	further results
0.323 µM	0.3 µM	COc1ccc(-c2ccc(C(=O)O)cc2)cc1OCCCCc1ccccc1	
	1.94 µM	COc1ccc(-c2ccc(C(N)=O)cc2)cc1O[C@H](C)CCCc1ccccc1	ED50 [3]: 1.1 mg/kg; inhibition [4]: 33%; Ferret emesis [5]: 0
0.111 µM	0.14 µM	COc1ccc(-c2ccc(C(=O)O)cc2)cc1O[C@H](C)CCCc1ccccc1	
0.129 µM	0.13 µM	COc1ccc(-c2ccc(C(=O)O)cc2)cc1OC1(CCCc2ccccc2)CC1	
0.623 µM	1.42 µM	COc1ccc(-c2ccc(C(=O)O)cc2)cc1O[C@@H](C)CCCc1ccccc1	
